Assays:
[1] = Selectivity ratio of IC50 for MDCK cells to EC50 for inhibition of virus-induced cytopathic effect of Influenza A virus Duck/MN/1525/81/H5N1; type: cell-based; details: dog, MDCK cells; read-out: Ratio IC50/EC50
Procedure, shortened: (§1)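 IC50 (50% inhibition of uninfected MDCK cells) divided by EC50 (concentration reducing virus-induced CPE by 50%, scored visually), both from replicate serial-dilution assays.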

[2] = Selectivity ratio of IC50 for MDCK cells to EC90 for Influenza A virus Hong Kong/213/2003/H5N1 by virus yield reduction assay; type: ADME, cell-based; details: dog, MDCK cells
Procedure, shortened: (§2)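 IC50 (50% inhibition of uninfected MDCK cells) divided by EC90 (concentration reducing the infectious virus titer by 90% in the yield reduction assay).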

[3] = Selectivity ratio of IC50 for MDCK cells to EC90 for Influenza A virus California/07/2009 /H1N1 by virus yield reduction assay; type: ADME, cell-based; details: dog, MDCK cells; procedure, shortened: as §2
[4] = Selectivity ratio of IC50 for MDCK cells to EC50 for inhibition of virus-induced cytopathic effect of Influenza A virus Wisconsin/67/2005/H3N2; type: cell-based; details: dog, MDCK cells; read-out: Ratio IC50/EC50; procedure, shortened: as §1
[5] = test system: Influenza B virus; assay: Antiviral activity against Influenza B virus Malaysia/2506/2004 infected MDCK cells assessed as inhibition of virus-induced cytopathic effect after 3 days; type: functional, organism-based, B/Malaysia/2506/2004; details: Influenza B virus, B/Malaysia/2506/2004, MDCK, 72 h
Procedure, shortened: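 Triplicate MDCK (ATCC CCL-34) wells got serial dilutions of compound. They were then inoculated with ≤300 CCID50, enough for ~100% CPE in control wells within 3 days, using the same inoculum for all replicates. CPE was scored visually. EC50 is the concentration reducing CPE by 50%, as the mean of triplicates.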

[6] = Selectivity ratio of IC50 for MDCK cells to EC50 for Influenza A virus Vietnam/1203/ 2004H/H5N1 by neutral red dye uptake assay; type: ADME, cell-based; details: dog, MDCK cells; read-out: Ratio IC50/EC50
Procedure, shortened: (§3)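 Neutral red uptake in MDCK cells: IC50 (50% inhibition of uninfected cells) divided by EC50 (50% inhibition of virus effect), both from replicate serial-dilution assays.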

[7] = Selectivity ratio of IC50 for MDCK cells to EC50 for Influenza A virus Hong Kong/213/2003/H5N1 by neutral red dye uptake assay; type: ADME, cell-based; details: dog; for selectivity ratio: MDCK cells, read-out: Ratio IC50/EC50; procedure, shortened: as §3
[8] = test system: H5N1 subtype; assay: Antiviral activity against Influenza A virus Hong Kong/213/2003/H5N1 infected MDCK cells after 42 to 46 hrs by neutral red dye uptake assay; type: functional, organism-based, Influenza A virus (A/Hong Kong/213/2003(H5N1))
[9] = test system: H5N1 subtype; assay: Antiviral activity against Influenza A virus Gull/PA/4175/83/H5N1 infected MDCK cells after 42 to 46 hrs by neutral red dye uptake assay; type: functional, organism-based, Influenza A virus (A/gull/Pennsylvania/4175/83(H5N1)); details: Influenza A virus, MDCK
[10] = Selectivity ratio of IC50 for MDCK cells to EC90 for Influenza A virus Solomon Islands/03/2006/H1N1 by virus yield reduction assay; type: ADME, cell-based; details: dog, MDCK cells; procedure, shortened: as §2
[11] = test system: Influenza A virus; assay: Antiviral activity against Influenza A virus Wisconsin/67/2005/H3N2 infected MDCK cells after 42 to 46 hrs by neutral red dye uptake assay; type: functional, organism-based, Influenza A virus (A/Wisconsin/67/2005(H3N2))
Procedure, shortened: (§4)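 Triplicate MDCK wells got serial compound dilutions, then ≤300 CCID50 of virus, with the same inoculum for all replicates. Antiviral effect was read by neutral red dye uptake. EC50 is the concentration giving 50% inhibition of the virus effect, as the mean of triplicates.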

[12] = test system: MDCK; assay: Cytotoxicity against MDCK cells after 3 days by neutral red dye uptake assay; type: cell-based; details: Canis lupus familiaris, 72 h
Procedure, shortened: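 Uninfected MDCK cells in replicate wells were exposed to serial compound dilutions and cell viability was read by neutral red uptake. IC50 is the drug concentration giving 50% cell inhibition without virus.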

[13] = test system: Influenza B virus; assay: Antiviral activity against Influenza B virus Malaysia/2506/2004 infected MDCK cells after 42 to 46 hrs by neutral red dye uptake assay; type: functional, organism-based, B/Malaysia/2506/2004; details: Influenza B virus, B/Malaysia/2506/2004, MDCK; procedure, shortened: as §4
[14] = Selectivity ratio of IC50 for MDCK cells to EC50 for inhibition of virus-induced cytopathic effect of Influenza A virus Hong Kong/213/2003/H5N1; type: cell-based; details: dog, read-out: Ratio IC50/EC50; procedure, shortened: as §1
[15] = Selectivity ratio of IC50 for MDCK cells to EC90 for Influenza A virus Duck/MN/1525/81/H5N1 by virus yield reduction assay; type: ADME, cell-based; details: dog, MDCK cells; procedure, shortened: as §2
[16] = test system: H5N1 subtype; assay: Antiviral activity against Influenza A virus Duck/MN/1525/81/H5N1 infected MDCK cells after 42 to 46 hrs by neutral red dye uptake assay; type: functional, organism-based, Influenza A virus (A/duck/Minnesota/1525/1981(H5N1))
[17] = test system: H5N1 subtype; assay: Antiviral activity against Influenza A virus Gull/PA/4175/83/H5N1 infected MDCK cells after 3 days by virus yield reduction assay; type: functional, Influenza A virus (A/gull/Pennsylvania/4175/83(H5N1)); details: 72 h

| SMILES | selectivity ratio [1] | selectivity ratio [2] | selectivity ratio [3] | selectivity ratio [4] | EC50 [5] [µM] | selectivity ratio [6] | EC50 [9] [µM] | selectivity ratio [10] | IC50 [12] [µM] | EC50 [13] [µM] | selectivity ratio [14] | selectivity ratio [15] | EC90 [17] [µM] | selectivity ratio [7] | EC50 ([8]; Influenza A virus, MDCK) [µM] | EC50 ([11]; Influenza A virus, MDCK) [µM] | EC50 ([16]; Influenza A virus, MDCK) [µM] | further results |
| --- | --- | --- | --- | --- | --- | --- | --- | --- | --- | --- | --- | --- | --- | --- | --- | --- | --- | --- |
| Nc1ccn([C@@H]2C[C@H](CO)[C@@H](O)[C@H]2O)c(=O)n1 | > 230 | > 197 | > 109 | > 259 | 0.6 | > 276 | 1 | > 318 | > 414 | 0.8 | > 591 | > 39 | 1.6 |  |  |  |  | Ratio IC50/EC50 ([7]; mdck): > 518; EC50 ([8]; mdck): 0.8 µM; EC50 ([11]; mdck): 2 µM; EC50 ([16]; mdck): 2 µM |
| Nc1ccn([C@H]2C[C@@H](CO)[C@H](O)[C@@H]2O)c(=O)n1 | 1 | < 10 | 1 | < 10 | > 41 | < 10 | > 41 | < 10 | > 414 | > 41 | < 10 | 1 | > 41 | < 10 | > 41 | > 41 | > 414 |  |
| NC(=O)c1ncn([C@@H]2O[C@H](CO)[C@@H](O)[C@H]2O)n1 [RIBAVIRIN] | > 37 | > 78 | > 101 | > 80 | 10.2 | > 94 | 27.4 | > 49 | > 1310 | 19.5 | > 305 | > 30 | 20.3 | > 139 | 9.4 | 20.2 | 32.5 |  |
